# The source made the active and inactive calls.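 Rule for the calls, unless noted: active = GFP response above 150% of the DMSO level; inconclusive = fewer than 70 events counted for a yeast strain; inactive = the rest.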
# How the values were obtained:
# [1] = hit retest on RPL19A-GFP reporter strain – cell-based, S. cerevisiae, flow cytometry, cherry picks, mother/daughter gates, confirmation (AID 2270;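 active = GFP response below 50% of the DMSO control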); conditions: 3 h, at 10 µM, stronger effect = lower value, 100 = same GFP as DMSO wells
# [2] = yeast TOR pathway reporter LAP4-GFP change – cell-based, cherry picks, flow cytometry, mother/daughter gates, confirmation (AID 2271;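 active = GFP response above 150% of the DMSO control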;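 note: ratio of sample to DMSO plate mean so 100% equals DMSO level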); conditions: S. cerevisiae LAP4-GFP strain, 3 h, at 10 µM, stronger effect = higher value, 100 means same as DMSO control
# Procedure, shortened: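 Measured by: GFP by flow cytometry. Test system: GFP-fusion yeast strain. Input: yeast cells seeded at OD600 of 0.2. Timing: 30 °C, 3 h compound incubation, rotating. Buffer or medium: synthetic complete medium for yeast. Benchmarks: DMSO-only negative wells, rapamycin 400 ng/mL positive wells. Compound: 10 µM single dose.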
# [3] = TOR pathway reporter MEP2-GFP, retest of hits – S. cerevisiae, flow cytometry GFP, cherry picks, confirmation (AID 2272;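 active = GFP response above 150% of the DMSO control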;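 note: ratio of well signal to plate DMSO mean so 100% equals DMSO level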); conditions: S. cerevisiae MEP2-GFP strain, 3 h, at 10 µM, stronger effect = higher value
# [4] = yeast AGP1-GFP fluorescence change, single-dose – cell-based, flow cytometry, S. cerevisiae, cherry picks, confirmation (AID 2273);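 note: median GFP channel fluorescence over the whole cell population gate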; conditions: S. cerevisiae AGP1-GFP strain, 3 h, at 10 µM
# [5] = TOR pathway CIT2 reporter hit retest – S. cerevisiae, GFP fusion, cherry picks, mother/daughter gates, confirmation (AID 2274); conditions: S. cerevisiae CIT2-GFP strain, flow cytometry, 3 h, at 10 µM, stronger effect = higher value
# [6] = measured here: daughter cell gate
# [7] = measured here: mother cell gate
# [8] = measured here: daughter cell gate response
# [9] = measured here: mother cell gate response
SMILES,GFP response vs DMSO [1],"GFP response vs DMSO [1, 6] [%]","GFP response vs DMSO [1, 7] [%]",GFP response relative to DMSO [2],"GFP response relative to DMSO [2, 8] [%]","GFP response relative to DMSO [2, 9] [%]",GFP response vs DMSO [3],"GFP response, % of DMSO [4]","GFP response, % of DMSO [5]","GFP response, % of DMSO [5, 6] [%]","GFP response, % of DMSO [5, 7] [%]"
Cc1ccc(N2CCN(C(=O)c3ccccc3)CC2)c(C)c1,99% (inactive),99.4,99.5,95.4% (inactive),94.4,94,98.3% (inactive),94.3% (inactive),107% (inactive),106,106
COc1ccc(-c2csc(N(CC(C)C)C(=O)c3ccco3)n2)cc1,98.2% (inactive),100,97.7,101% (inactive),101,100,101% (inactive),100% (inactive),98.6% (inactive),101,97.1
Nc1ccc2nc(-c3ccc(-c4nc5ccc(N)cc5[nH]4)cc3)[nH]c2c1,99.3% (inactive),100,96.1,111% (inactive),108,94.4,112% (inactive),99.1% (inactive),108% (inactive),92.3,93.8
Fc1ccc(C2CC(c3ccccc3)n3ncnc3N2)cc1 (configuration not stated),96.8% (inactive),95.3,98,93.8% (inactive),94.1,97.2,100% (inactive),94.3% (inactive),92.6% (inactive),94.8,91.2
CC(C)COC(=O)NCC12C=CC(O1)C1C(=O)N(c3ccc(Cl)cc3)C(=O)C12 (configuration not stated),99.6% (inactive),99.5,98.4,98.9% (inactive),101,99.5,106% (inactive),107% (inactive),101% (inactive),101,102
CCCCc1nnc(NC(=O)c2nc3nccc(C)n3n2)s1,98.7% (inactive),98.3,99.8,96.5% (inactive),95,96.5,106% (inactive),104% (inactive),109% (inactive),109,110
N/C(=N\OC(=O)c1cccc(Br)c1)c1ccccc1,97.2% (inactive),96.4,93.6,137% (inactive),123,143,105% (inactive),64.6% (inactive),140% (inactive),121,140
O=C(COc1ccccc1)Nc1c2c(nn1-c1ccccc1)CS(=O)C2 (configuration not stated),97.1% (inactive),96.4,96.5,97.7% (inactive),99,96.4,103% (inactive),104% (inactive),98.6% (inactive),97.6,100
CN(C)S(=O)(=O)c1cc(NC(=O)CN2CCOCC2)ccc1Cl,97.6% (inactive),97.3,97.7,95.3% (inactive),99,96.4,97.2% (inactive),97.3% (inactive),100% (inactive),99.3,102
Cc1cccc(NC(=O)CCCN2C(=O)c3cccc4cccc(c34)C2=O)c1,101% (inactive),96.9,100,94.4% (inactive),95.9,94.1,99% (inactive),98.8% (inactive),98.8% (inactive),97.4,99.3
C=CCOc1ccc(C(=O)/C=C2/C(=O)Nc3ccccc32)cc1,97.6% (inactive),93.6,97.2,113% (inactive),108,117,111% (inactive),112% (inactive),95.2% (inactive),93.2,93.4
Clc1ccc(-n2cccc2)cn1,101% (inactive),99.2,102,93.8% (inactive),95.6,95.2,100% (inactive),96.3% (inactive),99.1% (inactive),98.1,101
O=C(N/N=C/c1ccccn1)c1sc2ccccc2c1Cl,103% (inactive),94,103,118% (inactive),114,126,114% (inactive),99.3% (inactive),84.7% (inactive),88.9,82.8
Cc1cc(NC(=O)c2ccc3c(c2)OCCO3)ccc1NC(=O)c1cc2ccccc2o1,97.6% (inactive),99.5,96.5,89.4% (inactive),89.8,91.3,103% (inactive),93.2% (inactive),95.8% (inactive),97.6,97.1
O=C(c1cc([N+](=O)[O-])cc([N+](=O)[O-])c1)N(Cc1nnc(-c2ccccc2Cl)o1)C1CC1,102% (inactive),101,105,96.2% (inactive),97.2,99.3,102% (inactive),97.2% (inactive),107% (inactive),103,109
O=C(CS(=O)c1ccccc1[N+](=O)[O-])Oc1ccc(Br)cc1 (configuration not stated),101% (inactive),105,96.5,168% (active),167,164,101% (inactive),107% (inactive),98.6% (inactive),105,91.5
O=C1c2ccccc2C(=O)N1OS(=O)(=O)c1ccc(F)cc1,74% (inactive),89.4,61.9,127% (inactive),129,129,103% (inactive),102% (inactive),121% (inactive),103,99.7
